Converted amounts (≈) assume the structure as drawn.

The conditions of data set [1]: chromatographic retention.
The test system of a further data set is Helicobacter pylori. Nature of the data set: Antibacterial activity against Helicobacter pylori strain. Type of data set: functional. In outline: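 H. pylori ATCC 43504 in Brucella broth (pH 7.0) with 10% FCS, starting at ~10⁶ CFU/mL. Compounds were tested as twofold serial dilutions, 0.5–256 μg/mL, made in DMSO. Cultures were incubated 72 h at 37 °C under 85% N₂/10% CO₂/5% O₂ and read by OD at 560 nm. MIC is the lowest concentration completely inhibiting growth.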

The next data set has as its system Helicobacter felis. Nature of the data set: Antibacterial activity against Helicobacter felis strain in vitro.

On to `Cc1cnc(CSc2nc3cc(Cl)ccc3[nH]2)c(C)c1`, for which, in data set [1], the “Log Ko” value is 0.45. The MBC against Helicobacter pylori was found to be 8 µg/mL (≈ 26.3 µM).

Turning to `COc1ccc2[nH]c(SCc3ncc(C)c(OC)c3C)nc2c1` [UFIPRAZOLE], the “Log Ko” value in data set [1] was 0. The molecule also registered an MBC in the data set on Helicobacter pylori of 32 µg/mL (≈ 97.1 µM).

As for `C=CCOc1ccnc(CSc2nc3ccccc3[nH]2)c1C`, in data set [1], the “Log Ko” value was 0.26. For the same molecule, the MBC against Helicobacter pylori is 1 µg/mL (≈ 3.21 µM).

As for `C#CCOc1ccnc(CSc2nc3ccccc3[nH]2)c1C`, the Log Ko in data set [1] was -0.01. In the data set on Helicobacter pylori, this molecule registered an MBC of 2 µg/mL (≈ 6.46 µM).

Molecule `CC(=O)c1ccc2[nH]c(SCc3ncc(C)cc3C)nc2c1` displayed a Log Ko in data set [1] of -0.11. The MBC with Helicobacter pylori is 128 µg/mL (≈ 411 µM).

`COCCCOc1ccnc(CSc2nc3ccccc3[nH]2)c1C`: the “Log Ko” value in data set [1] is reported as 0.07. Moreover, the MBC against Helicobacter pylori stood at 2 µg/mL (≈ 5.82 µM).

In the case of `COc1ccnc(CSc2nc3cc(CO)ccc3[nH]2)c1C`, the Log Ko in data set [1] is -0.66. In the data set on Helicobacter pylori, this molecule registered a minimal bactericidal concentration (MBC) of 128 µg/mL (≈ 406 µM).

`Cc1c(OCC2CC2)ccnc1CSc1nc2ccccc2[nH]1`: the “Log Ko” value in data set [1] was 0.46. The MBC was found to be 0.5 µg/mL (≈ 1.54 µM) in the data set on Helicobacter felis and 1 µg/mL (≈ 3.07 µM) against Helicobacter pylori.

For `CC1(C)S[C@@H]2[C@H](NC(=O)[C@H](N)c3ccc(O)cc3)C(=O)N2[C@H]1C(=O)O` [AMOXICILLIN], the minimum bactericidal concentration (MBC) in the data set with Helicobacter felis and with Helicobacter pylori was 0.05 µg/mL (≈ 0.137 µM) throughout.

Regarding `COc1c(C)cnc(CSc2nc3cc(C(C)(C)C)ccc3[nH]2)c1C`, the “Log Ko” value in data set [1] is on record as 0.86. This molecule also registered an MBC against Helicobacter pylori of 8 µg/mL (≈ 22.5 µM).

`Cc1c(OCC(C)C)ccnc1CSc1nc2ccccc2[nH]1`: the “Log Ko” value in data set [1] was found to be 0.75. Moreover, the MBC against Helicobacter pylori worked out at 1 µg/mL (≈ 3.05 µM).

Take `COc1c(C)cnc(CSc2nc3ccccc3[nH]2)c1C`: the “Log Ko” value in data set [1] is recorded as 0.05. In the data set on Helicobacter pylori, this molecule gave an MBC of 8 µg/mL (≈ 26.7 µM).

For the molecule `COc1ccc2[nH]c(SCc3cc(SC)ccn3)nc2c1`, the Log Ko in data set [1] is -0.16. Further, the MBC against Helicobacter pylori is 256 µg/mL (≈ 806 µM).

Turning to `COCCOc1ccnc(CSc2nc3ccccc3[nH]2)c1C`, the Log Ko in data set [1] was -0.17. This molecule showed an MBC against Helicobacter pylori of 2 µg/mL (≈ 6.07 µM).

With `COc1ccnc(CSc2nc3cc(F)ccc3[nH]2)c1OC`, the “Log Ko” value in data set [1] amounted to 0.44. In the data set with Helicobacter pylori, the MBC worked out at 4 µg/mL (≈ 12.5 µM).

Take `CCOc1ccnc(CSc2nc3ccccc3[nH]2)c1C`: the “Log Ko” value in data set [1] was determined as 0.19. Besides, the MBC against Helicobacter pylori came to 2 µg/mL (≈ 6.68 µM).

Consider `Clc1ccnc(CSc2nc3ccccc3[nH]2)c1`, for which the Log Ko in data set [1] was -0.08. In the data set on Helicobacter pylori, this molecule gave an MBC of 64 µg/mL (≈ 232 µM).

With `COc1ccnc(CSc2nc3ccccc3[nH]2)c1`, the Log Ko in data set [1] was -0.3. For the same molecule, in the data set on Helicobacter pylori, the MBC was determined as 64 µg/mL (≈ 236 µM).

Molecule `Cc1ccnc(CSc2nc3ccccc3[nH]2)c1` displayed a Log Ko in data set [1] of -0.21. Further, the MBC against Helicobacter pylori was 128 µg/mL (≈ 501 µM).

As for `CC(=O)c1ccc2[nH]c(SCc3cc(C(C)(C)C)ccn3)nc2c1`, in data set [1], the “Log Ko” value was 0.18. Moreover, in the data set with Helicobacter pylori, the minimum bactericidal concentration (MBC) stood at 64 µg/mL (≈ 189 µM).

For the molecule `Cc1c(OCc2ccccc2)ccnc1CSc1nc2ccccc2[nH]1`, the “Log Ko” value in data set [1] is 0.67. The same molecule registered an MBC with Helicobacter pylori of 8 µg/mL (≈ 22.1 µM).

As to `Cc1cnc(CSc2nc3cc(C)ccc3[nH]2)c(C)c1`, the “Log Ko” value in data set [1] turned out to be 0.23. Besides, the MBC in the data set on Helicobacter pylori came out at 32 µg/mL (≈ 113 µM).

On to `COc1ccnc(CSc2nc3ccccc3[nH]2)c1C`, for which the Log Ko in data set [1] was -0.08. In addition, the MBC with Helicobacter pylori came out at 32 µg/mL (≈ 112 µM).

Regarding `Cc1c(OCC(F)(F)F)ccnc1CSc1nc2ccccc2[nH]1` [LANSOPRAZOLE SULFIDE], the “Log Ko” value in data set [1] came to 0.28. For the same molecule, the MBC in the data set on Helicobacter pylori turned out to be 4 µg/mL (≈ 11.3 µM).

Regarding `c1ccc2[nH]c(SCc3cc(OCC4CC4)ccn3)nc2c1`, the “Log Ko” value in data set [1] came to 0.13. In the data set on Helicobacter pylori, this molecule returned an MBC of 32 µg/mL (≈ 103 µM).

For the molecule `c1ccc(CSc2nc3ccccc3[nH]2)nc1`, the MBC against Helicobacter pylori amounted to 128 µg/mL (≈ 530 µM).

By MBC is commonly meant the smallest concentration meeting the test's criterion for killing. The low end stands for greater bactericidal potency, the high end for weaker bactericidal potency.
